Source: ChEMBL document CHEMBL1138932, “Synthesis and anti-hepatitis B virus activity of novel benzimidazole derivatives” (J Med Chem, 2006)
Active and inactive are the calls of the source. The rule behind the calls is not given here.

Experiments:
Hepatitis B virus = assay: Inhibition of HBV DNA replication; type: functional, organism-based
Summary of the method: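 Antiviral assay in HepG 2.2.15 cells; read-out is cytoplasmic HBV-DNA synthesis. IC50 is the concentration giving 50% inhibition of HBV DNA synthesis.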

HepG2 [1] = assay: Cytotoxicity against HepG2.2.15 cells; type: functional; details: Homo sapiens
Summary of the method: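 HepG 2.2.15 cells exposed to compound; CC50 taken as the concentration required for 50% extinction of the cells.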

HepG2 [2] = assay: Selectivity index, CC50 for HepG2.2.15 cells/IC50 for HBV; type: functional
Summary of the method: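 Ratio CC50/IC50. CC50 is the concentration giving 50% extinction of HepG 2.2.15 cells. IC50 is the concentration giving 50% inhibition of cytoplasmic HBV-DNA synthesis.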

Structure (SMILES) | IC50 (Hepatitis B virus) [µM] | CC50 (HepG2 [1]) [µM] | Selectivity index (HepG2 [2]) | Activity (Hepatitis B virus)
COc1ccc(S(=O)(=O)n2c(CCN3C(=O)c4ccccc4C3=O)nc3cc(Cl)c(Cl)cc32)cc1 | 7.2 | 189 | 26 | 
CS(=O)(=O)n1c(CCN2C(=O)c3ccccc3C2=O)nc2cc(Cl)c(Cl)cc21 |  | 175 |  | inactive
Cc1ccc(S(=O)(=O)n2c(CCN3C(=O)c4ccccc4C3=O)nc3cc(F)c(F)cc32)cc1 | 1.2 | 31 | 26 | 
Nc1ccn([C@@H]2CS[C@H](CO)O2)c(=O)n1 [LAMIVUDINE] | 0.38 | > 1000 | >2632 | 
Cc1ccc(S(=O)(=O)n2c(CCCN3C(=O)c4ccccc4C3=O)nc3cc(Cl)c(Cl)cc32)cc1 | 0.34 | 13 | 38 | 
O=C1c2ccccc2C(=O)N1CCc1nc2cc(F)c(F)cc2n1S(=O)(=O)c1cccc([N+](=O)[O-])c1 | 0.14 | 10 | 71 | 
Cc1ccc(S(=O)(=O)n2c(CCN3C(=O)c4ccccc4C3=O)nc3cc(Cl)c(Cl)cc32)cc1 | 2.9 | 867 | 299 | 
Cc1ccc(S(=O)(=O)n2c(CN3C(=O)c4ccccc4C3=O)nc3cc(Cl)c(Cl)cc32)cc1 | 0.5 | 90 | 180 | 
O=C1c2ccccc2C(=O)N1CCc1nc2cc(Cl)c(Cl)cc2[nH]1 | 300 | 330 | 1 | 
Nc1ncnc2c1ncn2CCOCP(=O)(O)O [ADEFOVIR] | 1.3 | 203 | 156 | 
Cn1c(CCc2ccccc2)nc2cc(Cl)c(Cl)cc21 |  | 15.3 |  | inactive
O=C1c2ccccc2C(=O)N1CCc1nc2cc(F)c(F)cc2n1S(=O)(=O)c1ccc(C(F)(F)F)cc1 | 3.2 | 11 | 3 | 
Cn1c(CCc2ccco2)nc2cc(Cl)c(Cl)cc21 |  | 5.9 |  | inactive
Cc1ccc(C(=O)n2c(CCN3C(=O)c4ccccc4C3=O)nc3cc(Cl)c(Cl)cc32)cc1 | 53.2 | > 1000 | >19 | 
Cn1c(CCC2CCCCC2)nc2cc(Cl)c(Cl)cc21 | 18.5 | > 500 | >27 | 
Cn1c(CCc2cccs2)nc2cc(Cl)c(Cl)cc21 |  | 16 |  | inactive

More lines, in order of falling IC50 (Hepatitis B virus), values ahead:

IC50 (Hepatitis B virus) [µM] | Structure (SMILES) | CC50 (HepG2 [1]) [µM] | Selectivity index (HepG2 [2]) | Activity (Hepatitis B virus)
50.2 | O=C1c2ccccc2C(=O)N1CCc1nc2cc(Cl)c(Cl)cc2n1S(=O)(=O)c1ccc([N+](=O)[O-])cc1 | 181 | 4 | 
30.4 | O=C1c2ccccc2C(=O)N1CCc1nc2ccccc2n1S(=O)(=O)c1cccc(C(F)(F)F)c1 | 10 | 0.3 | 
19.4 | Cc1ccc(S(=O)(=O)n2c(N3C(=O)c4ccccc4C3=O)nc3cc(Cl)c(Cl)cc32)cc1 | 122 | 6 | 
10.3 | Cn1c(CCC2CCCO2)nc2cc(Cl)c(Cl)cc21 (centres undefined) | 56 | 5 | 
4.6 | Cn1c(CCc2ccncc2)nc2cc(Cl)c(Cl)cc21 | 35.8 | 8 | 
3.9 | CCCc1nc2cc(Cl)c(Cl)cc2n1C | 24.6 | 6 | 
3.4 | Cc1ccc(S(=O)(=O)n2c(CCN3Cc4ccccc4C3=O)nc3cc(Cl)c(Cl)cc32)cc1 | 23 | 7 | 
2.2 | Cc1ccc(S(=O)(=O)n2c(CCN3C(=O)c4ccccc4C3=O)nc3ccccc32)cc1 | 164 | 75 | 
2.2 | O=C1c2ccccc2C(=O)N1CCc1nc2ccccc2n1S(=O)(=O)c1ccccc1 | 28 | 13 | 
1.4 | Cc1ccc(Cn2c(CCN)nc3cc(Cl)c(Cl)cc32)cc1 | 4 | 3 | 
0.9 | Cn1c(CCN2C(=O)c3ccccc3C2=O)nc2cc(Cl)c(Cl)cc21 | > 1000 | >1111 | 
0.7 | CC(C)c1ccc(S(=O)(=O)n2c(CCN3C(=O)c4ccccc4C3=O)nc3cc(Cl)c(Cl)cc32)cc1 | 17 | 24 | 
0.7 | Cc1ccc(Cn2c(CCN3C(=O)c4ccccc4C3=O)nc3cc(Cl)c(Cl)cc32)cc1 | > 500 | >714 | 
0.68 | Cc1ccc(S(=O)(=O)n2c(CCN3C(=O)C=CC3=O)nc3cc(Cl)c(Cl)cc32)cc1 | 33 | 49 | 
0.64 | O=C1c2ccccc2C(=O)N1CCc1nc2cc(F)c(F)cc2n1S(=O)(=O)c1ccccc1[N+](=O)[O-] | 77 | 120 | 
